NOD2 RIPK2 PPI: NOD2-RIPK2 protein interaction inhibition; 360,000 compounds, 0.38% hits; inhibition, % at 4.98 µM; CHO BLA complementation NOD2-RIPK2, CCF4 ratio; in the data active means inhibition above about 21%
CHOP UPR activ: apoptotic UPR (CHOP) activation | CHO-CHOP luciferase reporter, luminescence; percent of tunicamycin response over DMSO baseline | activation, % at 10 µM | 330,000 compounds, 0.34% hits | AID 449763;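 active means at 10 µM dose, activation of 40% or more, normalized to positive control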
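Assay system: CHO cells with stable CHOP pathway luciferase reporter; Buffer or medium: F12 plus 10% serum; Times: 16-18 h cell attachment, then 6 h compound exposure, 37 °C; Signal: luciferase luminescence; Read-out basis: percent activation relative to tunicamycin control; Control set: tunicamycin high control, DMSO low control.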
TLR9-MyD88 block: inhibitors of human TLR9-MyD88 binding | Q9NR96+Q99836 | CHO BLA complementation TLR9-MyD88, CCF4 FRET ratio | inhibition, % at 4.98 µM | 340,000 compounds, 0.21% hits;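 active means inhibition above the mean over all tested compounds plus 3 SD, cut at about 21% in these data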
UPR XBP1 act: adaptive UPR (XBP1) activation; CHO-XBP1 luciferase reporter, IRE1-XBP1 UPR activation, luminescence; percent of tunicamycin response, DMSO as zero; activation, % at 20 µM; 330,000 compounds, 0.33% hits; AID 463104;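 active means versus positive control, 20 µM dose yields 30% or more activation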
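Material: CHO cell line with stable XBP1 luciferase reporter; schedule: 16-18 h cell attachment at 37 °C, then 6 h compound exposure; signal: glow luminescence from Steady-Glo reagent; medium: serum-containing F12 medium, 10% FBS; benchmarks: tunicamycin 10 µg/mL and vehicle-only wells; read-out: percent activation relative to tunicamycin reference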
TLR4 MyD88 comp: TLR4-MyD88 interaction inhibition in cells; O00206+Q99836; HeLa CL3-4 TLR4/MyD88 BLA complementation, FRET ratio; inhibition, % at 8.4 µM; 200,000 compounds, 0.18% hits; in the data active means inhibition above about 25%
CHOP inhibitor: CHOP inhibition in unfolded protein response. CHO-K1 CHOP-promoter luciferase, tunicamycin-induced, 15-18 h. inhibition, % at 10 µM. 220,000 compounds, 3.8% hits. AID 2732;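 active means compounds that reduced the stress-induced luciferase reporter signal by more than about 70% of percent inhibition, limit read from the data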
TLR9-MyD88 cf: confirmation of human TLR9-MyD88 binding inhibitors. shares compounds with TLR9-MyD88 block. AID 540250. inhibition, % at 4.98 µM. 680 compounds, 51% hits. CHO TLR9/MyD88 BLA complementation, CCF4 FRET ratio;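 active means mean inhibition across three repeats above about 21% taken from the earlier screen, limit read from the data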;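 further: blue over green emission ratio reports constitutive TLR9 MyD88 association via BLA complementation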
Target sequence (Q9NR96 whole entry, looked up): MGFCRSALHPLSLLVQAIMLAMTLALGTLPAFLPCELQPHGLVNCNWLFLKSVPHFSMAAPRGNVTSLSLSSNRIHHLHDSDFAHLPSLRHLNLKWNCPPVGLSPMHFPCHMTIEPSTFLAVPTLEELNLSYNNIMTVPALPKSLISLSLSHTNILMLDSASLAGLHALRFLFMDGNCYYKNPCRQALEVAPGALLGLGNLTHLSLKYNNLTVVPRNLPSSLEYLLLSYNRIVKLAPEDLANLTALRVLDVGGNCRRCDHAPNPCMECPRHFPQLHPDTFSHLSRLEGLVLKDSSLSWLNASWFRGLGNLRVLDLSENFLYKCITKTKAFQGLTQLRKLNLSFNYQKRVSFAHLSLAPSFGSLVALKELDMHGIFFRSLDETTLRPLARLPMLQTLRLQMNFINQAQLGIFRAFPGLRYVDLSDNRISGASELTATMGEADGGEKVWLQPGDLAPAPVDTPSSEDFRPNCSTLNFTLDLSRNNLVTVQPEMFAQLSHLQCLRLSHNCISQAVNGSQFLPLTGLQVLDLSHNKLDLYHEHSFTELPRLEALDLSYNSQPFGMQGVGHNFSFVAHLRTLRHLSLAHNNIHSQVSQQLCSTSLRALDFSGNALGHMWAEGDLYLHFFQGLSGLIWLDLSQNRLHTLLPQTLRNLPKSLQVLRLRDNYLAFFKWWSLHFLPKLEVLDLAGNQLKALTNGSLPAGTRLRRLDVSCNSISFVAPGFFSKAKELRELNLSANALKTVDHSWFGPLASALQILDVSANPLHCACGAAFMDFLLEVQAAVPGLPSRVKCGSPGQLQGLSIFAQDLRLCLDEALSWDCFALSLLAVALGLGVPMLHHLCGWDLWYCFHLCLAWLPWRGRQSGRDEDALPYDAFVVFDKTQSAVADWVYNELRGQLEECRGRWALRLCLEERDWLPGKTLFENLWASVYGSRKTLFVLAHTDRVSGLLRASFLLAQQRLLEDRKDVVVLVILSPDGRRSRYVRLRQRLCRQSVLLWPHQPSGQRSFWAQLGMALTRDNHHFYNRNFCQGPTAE
BLA counter: counter-screen for TLR9-MyD88 inhibitors: non-selective beta-lactamase inhibitors; 680 compounds, 7% hits; inhibition, % at 4.98 µM; CHO-BLA cells, CCF4 FRET ratio, BLA reporter; shares compounds with TLR9-MyD88 block;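 active means mean inhibition above a 50% cutoff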;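 further: counterscreen of TLR9-MyD88 hits on CMV-driven BLA in CHO-K1 cells; higher means less blue over green ratio so more BLA blockade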
TLR9 CHO tox: counter-screen for TLR9-MyD88 inhibitors: cytotoxicity in CHO cells; shares compounds with TLR9-MyD88 block; 680 compounds, 39% hits; inhibition, % at 4.98 µM; luminescence; in the data active means inhibition above about 11%
Hits are given with their value; – = inactive; · = not tested or not shown. The entries come from a sample that favours hits as a whole.

SMILES	NOD2 RIPK2 PPI	CHOP UPR activ	TLR9-MyD88 block	UPR XBP1 act	TLR4 MyD88 comp	CHOP inhibitor	TLR9-MyD88 cf	BLA counter	TLR9 CHO tox
Cc1ccc(S(=O)(=O)N2CCC[C@H]2C(=O)OCC(=O)N2CCc3ccccc32)cc1	–	–	–	–	·	·	·	·	·
O=c1[nH]ncc(NCCc2ccccc2)c1Cl	–	–	24	–	–	–	–	–	–
S=C(NNc1cccc(Cl)c1)NC1CCCCC1	–	–	–	–	–	–	·	·	·
CS(=O)(=O)c1cnc(-c2cccnc2)nc1N	–	–	21.8	–	–	–	–	–	–
COc1ccccc1C1C=C(c2ccc(C)cc2)Nc2nnnn21 (configuration not stated)	–	–	22	–	–	·	–	–	–
Fc1ccc(/C=N/n2c(C3CCCCC3)n[nH]c2=S)cc1	–	–	–	–	·	·	·	·	·
O=C(CCNC(=O)C1CCN(S(=O)(=O)c2ccc(F)cc2)CC1)NCc1ccccn1	–	·	–	·	·	·	·	·	·
CCOC(=O)/C=C/C(=O)OCC(=O)Nc1cccc(Cl)c1Cl	–	–	–	–	–	–	·	·	·
CC(=O)NC(c1cccc(F)c1)c1nc(-c2cccc(C(C)C)c2)cs1 (configuration not stated)	–	·	·	·	·	·	·	·	·
Cc1ccc(C(=O)Nc2cccc(C(=O)N/N=C/c3ccc(O)cc3)c2)cc1	–	–	–	–	·	·	·	·	·
COc1ccc(O)c(/C=N/NC(=S)Nc2cccnc2)c1	–	–	28.9	–	–	–	–	–	16.7
O=C(COC(=O)c1cccc(Br)c1)Nc1ccc2[nH]c(=O)[nH]c2c1	–	–	21	–	·	·	–	–	–
Clc1ccc(/C=N/NC2=Nc3cccc4cccc2c34)cc1	–	–	29	–	–	–	–	–	–
CC(C)CN(C(=O)CSc1nnc(-c2cccs2)n1C1CC1)C1CCS(=O)(=O)C1 (configuration not stated)	–	·	–	·	·	·	·	·	·
Cc1cccc2cc3c(N)c(C(=O)N4CCc5ccccc54)sc3nc12	–	–	21.6	–	–	–	–	–	18.4
O=C1Cc2ccccc2C(=O)N1c1ccccc1	–	–	31	–	·	·	42	–	–
O=[N+]([O-])c1ccc(Sc2cc[n+]([O-])c3ccccc23)c([N+](=O)[O-])c1	–	–	31.7	–	·	–	23.5	–	30.3
CCC(C)(C)NC(=O)C(C(C)C)N(CC1CCCO1)C(=O)CNS(=O)(=O)c1ccc(F)cc1 (configuration not stated)	–	–	–	–	·	·	·	·	·
CCOC(=O)COc1ccc2c(C#N)c3ccccn3c2c1	–	·	26	·	–	–	–	–	–
CCOC(=O)CCCCCC(=O)Nc1ccc2c(c1)C(=O)N([C@H](C)CO)C[C@@H](C)[C@@H](CN(C)C(=O)CCC(F)(F)F)OCCCC[C@H](C)O2	–	·	–	·	·	·	·	·	·
CCCNC(=O)C1(C)CCN(Cc2ccc(OCc3ccccc3)cc2)C1 (configuration not stated)	–	·	·	·	·	·	·	·	·
COc1ccc(N=Cc2sc(O)c3ccccc23)cc1	–	–	22	–	–	–	21	–	–
COc1ccc(S(=O)(=O)NCCSc2ccc(C)cc2)cc1OC	–	–	–	–	–	–	·	·	·
O=c1n(Cc2ccccc2)c(O)c2n1Cc1ccccc1N=C2c1ccc(C(F)(F)F)cc1	–	·	·	·	·	·	·	·	·
CCc1cc(-c2nnn(CCC3COCCO3)c2CC)cc(CC)c1-c1cn(CCc2c[nH]c3ccccc23)nn1 (configuration not stated)	–	·	–	·	·	·	·	·	·
SMILES	NOD2 RIPK2 PPI	CHOP UPR activ	TLR9-MyD88 block	UPR XBP1 act	TLR4 MyD88 comp	CHOP inhibitor	TLR9-MyD88 cf	BLA counter	TLR9 CHO tox
COc1cc(/C=C/C(=O)O)cc(S(=O)(=O)NCc2ccc3c(c2)OCO3)c1OC	–	–	21	–	–	–	–	–	–
Cc1ccc2nc(N3CCN(C(=O)CCCC(=O)O)CC3)nc(-c3ccccc3)c2c1	–	–	–	–	·	·	·	·	·
CS(=O)(=O)c1sc2nc(-c3cccs3)cc(-c3ccccc3)c2c1N	–	–	25	–	–	–	–	–	–
COC1C=CC=C(C)C(=O)NC2=CC(=O)C(N)=C(CC(C)CC(OC)C(O)C(C)C=C(C)C1OC(N)=O)C2=O (configuration not stated)	–	·	24.3	·	·	·	–	–	85.3
COc1cc(NC(=O)Cn2ncc(Cl)c(Cl)c2=O)c(C)cc1[N+](=O)[O-]	–	·	21.0	·	–	108.6	23.4	–	98.1
COc1cc(F)ccc1-c1csc(C(O)c2ccc(F)cc2)n1 (configuration not stated)	–	·	·	·	·	·	·	·	·
N#Cc1ccc2c(=O)n(-c3ccccc3)sc2c1	–	·	39	·	·	·	–	–	96
CCOC(=O)[C@H]1[C@H]2COc3ccc(C)cc3[C@@H]2N2C(=O)CN(Cc3ccco3)C(=O)[C@@]12C	–	–	22.3	–	·	·	–	–	–
CCOc1ccc(-n2c(N)c(C(=O)NCc3ccco3)c3nc4ccccc4nc32)cc1	–	–	–	–	–	–	·	·	·
CCCCN(CCCC)c1nc2ccccc2nc1C(C#N)C(=O)NCCCOC (configuration not stated)	–	–	40.0	–	–	–	–	–	–
O=C(COC(=O)/C=C/c1ccc(Cl)cc1)Nc1ccc2[nH]c(=O)[nH]c2c1	–	–	23	–	·	·	–	–	13
Cc1c(CN2CCC(CO)(CCOc3ccccc3)CC2)c(=O)n(-c2ccccc2)n1C	–	–	34	–	–	–	–	–	–
Cc1ccc(Cl)c(NC(=O)COC(=O)c2ccccc2C(=O)c2ccc(Cl)c([N+](=O)[O-])c2)c1Cl	–	·	27	·	–	–	29	–	15
Oc1cccc(/C=N/N2CCN(C3c4ccccc4-c4ccccc43)CC2)c1	–	–	–	–	·	–	·	·	·
Cc1c(NC(=O)CSc2nnc(-c3ccccc3F)o2)c(=O)n(-c2ccccc2)n1C	–	·	–	·	·	·	·	·	·
Cc1cc2c(cc1C)CSC(c1ccccc1OC(=O)C(C)(C)C)SC2	–	–	–	–	–	–	·	·	·
COc1ccc(-c2cc(C(F)(F)F)c3c(N)c(C(=O)NCCSC)sc3n2)cc1	–	–	22.3	54.7	·	·	74.3	73.4	13.6
O=C1c2ccccc2NC(c2ccc(-c3ccc(C(F)(F)F)cc3)o2)N1O (configuration not stated)	–	–	23.8	–	·	·	–	–	40.8
CC(=O)N(C)C[C@H]1Oc2ncc(Br)cc2C(=O)N([C@H](C)CO)C[C@@H]1C	–	·	–	·	·	·	·	·	·
CN(C)c1ccc(NC2=C(Cl)C(=O)c3ccccc3C2=O)cc1	–	–	25.3	–	–	94.8	22.5	–	19.0

Compound activity deposited in PubChem BioAssay by several laboratories.
